Measurements: ChEMBL document CHEMBL1123010, “Nucleosides. 133. Synthesis of 5-alkenyl-1-(2-deoxy-2-fluoro-beta-D-arabinofuranosyl)cytosines and related pyrimidine nucleosides as potential antiviral agents” (J Med Chem, 1985)

Columns and labels:
Human alphaherpesvirus 2 [1] = assay: Antiviral activity against herpes simplex type-2 expressed as ED90; type: functional
Procedure, shortened: (§1)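 Plaque reduction in confluent mycoplasma-free Vero cells infected with HSV-1 strain F or HSV-2 strain G (about 100 plaques/well), rocked 1 h, inoculum removed, PBS (pH 7.2) wash. Five or more drug concentrations in maintenance medium with 0.1% pooled human globulin, in replicate.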

Vero = assay: Cytotoxic activity against vero cells was evaluated.; type: functional; settings: Chlorocebus sabaeus, read-out: ID50 (the source's name)
Procedure, shortened: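 Drug toxicity measured in rapidly dividing Vero cells over 3 days; 50% inhibitory dose (ID50) derived by linear regression analysis.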

Human alphaherpesvirus 1 [2] = assay: Antiviral activity against herpes simplex type-1 expressed as ED50; type: functional; settings: read-out: ED50 (the source's name); procedure, shortened: as §1
Human alphaherpesvirus 1 [3] = assay: Antiviral activity against herpes simplex type-1 expressed as ED90; type: functional; procedure, shortened: as §1
Human alphaherpesvirus 2 [4] = assay: Antiviral activity against herpes simplex type-2 expressed as ED50; type: functional; settings: read-out: ED50 (the source's name); procedure, shortened: as §1
[5] = test system: Human alphaherpesvirus 1 (HSV-1); assay: Ratio of ID50/ID90 in HSV-1 infected cells; type: ADME, organism-based; settings: human alphaherpesvirus 1, HSV-1 infected cells; read-out: Therapeutic index
Procedure, shortened: (§2)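 Ratio of two measurements. ID50 came from 3-day growth of rapidly dividing Vero cells, by linear regression. ED90 came from plaque reduction in confluent Vero cells infected with HSV-1 strain F or HSV-2 strain G (about 100 plaques/well). After 1 h adsorption, compounds were added at ≥5 concentrations in medium with 0.1% human globulin. Plaques grew 48 h, then were formalin-fixed, crystal-violet-stained and counted; regression was against log concentration.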

[6] = molecular target: T1, Thymidine kinase (Human herpesvirus 2) (UniProt Q6L709); assay: Effect on thymidine kinase in the herpes simplex type-2 infected cells; type: functional; set-up: concentration or dose not given beside the values
T1 sequence (whole entry): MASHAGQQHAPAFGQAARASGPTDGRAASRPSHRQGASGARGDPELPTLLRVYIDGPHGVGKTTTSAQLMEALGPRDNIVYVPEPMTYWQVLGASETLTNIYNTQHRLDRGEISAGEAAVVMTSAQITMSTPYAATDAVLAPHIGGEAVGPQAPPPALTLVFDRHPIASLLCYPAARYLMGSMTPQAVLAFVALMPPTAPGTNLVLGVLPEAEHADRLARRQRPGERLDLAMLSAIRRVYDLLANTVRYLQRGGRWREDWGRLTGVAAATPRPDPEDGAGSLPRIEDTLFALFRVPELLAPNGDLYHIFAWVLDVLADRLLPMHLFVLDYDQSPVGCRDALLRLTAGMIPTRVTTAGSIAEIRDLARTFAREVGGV

L1210 = assay: In vitro inhibitory activity against L1212/0 cell line; type: functional; settings: Mus musculus, read-out: ID50 (the source's name)
Procedure, shortened: (§3)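 Mouse leukemia cells (L1210/0, P815/0, P815/Ara-C) at 4×10^4 cells/mL in McCoy's 5A with 15% fetal calf serum, nucleoside added as 20-fold concentrate; 96 h at 37 °C in 5% CO2. Cells Coulter-counted, percent growth inhibition and 50% growth-inhibiting concentration calculated.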

P815 [7] = assay: In vitro inhibitory activity against P815/ara-C cell line; type: functional; settings: Mus musculus, read-out: ID50 (the source's name); procedure, shortened: as §3
[8] = test system: Human alphaherpesvirus 2 (HSV-2); assay: Ratio of ID50/ID90 in HSV-2 infected cells; type: ADME, organism-based; settings: human alphaherpesvirus 2, HSV-2 infected cells; read-out: Therapeutic index; procedure, shortened: as §2
P815 [9] = assay: In vitro inhibitory activity against P815/0 cell line; type: functional; settings: Mus musculus, read-out: ID50 (the source's name); procedure, shortened: as §3
[10] = (§4) Ratio of ID50/ID90 in HSV-1; type: functional
[11] = (§5) Ratio of ID50/ID90 in HSV-2; type: functional
[12] = test system: Human alphaherpesvirus 2 (HSV-2); assay: as §5; type: ADME, organism-based; settings: human alphaherpesvirus 2, in vivo; procedure, shortened: as §2
[13] = test system: Human alphaherpesvirus 1 (HSV-1); assay: as §4; type: ADME, organism-based; settings: human alphaherpesvirus 1, in vivo; procedure, shortened: as §2
[14] = test system: Human alphaherpesvirus 1 (HSV-1); assay: Ratio of ID50/ID90 in HSV-1 in fected cells; type: ADME, organism-based; settings: human alphaherpesvirus 1, HSV-1 infected cells; read-out: Therapeutic index; procedure, shortened: as §2
Human alphaherpesvirus 1 [15] = assay: Effect of compound on thymidine kinase in the herpes simplex type-2 infected cells; type: functional, Human alphaherpesvirus 2

C[Si](C)(C)C#Cc1cn([C@@H]2O[C@H](CO)[C@@H](O)[C@@H]2F)c(=O)[nH]c1=O
ED90 (Human alphaherpesvirus 2 [1]): 32.1 µM | IC50 (Vero): 17.1 µM | EC50 (Human alphaherpesvirus 1 [2]): 5.7 µM | ED90 (Human alphaherpesvirus 1 [3]): 39.5 µM | EC50 (Human alphaherpesvirus 2 [4]): 5.1 µM | selectivity ratio [5]: 0.4 | Control [6]: 95.8% | IC50 (L1210): 17.8 µM | IC50 (P815 [7]): 107 µM | selectivity ratio [8]: 0.5 | IC50 (P815 [9]): 9.8 µM

O=c1[nH]c(=O)n([C@@H]2O[C@H](CO)[C@@H](O)[C@@H]2F)cc1/C=C/Cl
ED90 (Human alphaherpesvirus 2 [1]): 5.5 µM | IC50 (Vero): 159 µM | EC50 (Human alphaherpesvirus 1 [2]): 0.059 µM | ED90 (Human alphaherpesvirus 1 [3]): 0.7 µM | EC50 (Human alphaherpesvirus 2 [4]): 0.52 µM | selectivity ratio [5]: 227 | Control [6]: 106% | selectivity ratio [8]: 29

O=c1[nH]c(=O)n([C@@H]2O[C@H](CO)[C@@H](O)[C@@H]2F)cc1/C=C/I
ED90 (Human alphaherpesvirus 2 [1]): 0.84 µM | IC50 (Vero): 56 µM | EC50 (Human alphaherpesvirus 1 [2]): 0.037 µM | ED90 (Human alphaherpesvirus 1 [3]): 0.11 µM | EC50 (Human alphaherpesvirus 2 [4]): 0.15 µM | selectivity ratio [5]: 509 | Control [6]: 96.2% | selectivity ratio [8]: 67

Nc1nc(=O)n([C@@H]2O[C@H](CO)[C@@H](O)[C@@H]2F)cc1/C=C/Br
Therapeutic index [10]: 44 | ED90 (Human alphaherpesvirus 2 [1]): 4.5 µM | IC50 (Vero): 23 µM | EC50 (Human alphaherpesvirus 1 [2]): 0.068 µM | ED90 (Human alphaherpesvirus 1 [3]): 0.52 µM | EC50 (Human alphaherpesvirus 2 [4]): 0.037 µM | Control [6]: 104% | Therapeutic index [11]: 5

C#Cc1cn([C@@H]2O[C@H](CO)[C@@H](O)[C@@H]2F)c(=O)[nH]c1=O
ED90 (Human alphaherpesvirus 2 [1]): 7.9 µM | IC50 (Vero): 62 µM | EC50 (Human alphaherpesvirus 1 [2]): 1.9 µM | ED90 (Human alphaherpesvirus 1 [3]): 46.6 µM | EC50 (Human alphaherpesvirus 2 [4]): 3 µM | selectivity ratio [5]: 1.3 | Control [6]: 90.8% | IC50 (L1210): 23.5 µM | IC50 (P815 [7]): 84.7 µM | selectivity ratio [8]: 8 | IC50 (P815 [9]): 20.4 µM

O=c1[nH]c(=O)n([C@@H]2O[C@H](CO)[C@@H](O)[C@@H]2F)cc1/C=C/Br
ED90 (Human alphaherpesvirus 2 [1]): 0.73 µM | IC50 (Vero): 101 µM | EC50 (Human alphaherpesvirus 1 [2]): 0.067 µM | ED90 (Human alphaherpesvirus 1 [3]): 0.47 µM | EC50 (Human alphaherpesvirus 2 [4]): 0.13 µM | selectivity ratio [5]: 216 | Control [6]: 86% | selectivity ratio [8]: 138

Nc1nc(=O)n([C@@H]2O[C@H](CO)[C@@H](O)[C@@H]2F)cc1/C=C/I
ED90 (Human alphaherpesvirus 2 [1]): 2.3 µM | IC50 (Vero): > 200 µM | EC50 (Human alphaherpesvirus 1 [2]): 0.088 µM | ED90 (Human alphaherpesvirus 1 [3]): 0.74 µM | selectivity ratio [12]: > 87 | EC50 (Human alphaherpesvirus 2 [4]): 0.027 µM | Control [6]: 101% | selectivity ratio [13]: > 270

Cc1cn([C@@H]2O[C@H](CO)[C@@H](O)[C@@H]2F)c(=O)[nH]c1=O [5-METHYL-2'-FLUOROARAURACIL]
ED90 (Human alphaherpesvirus 2 [1]): 0.09 µM | IC50 (Vero): 2.8 µM | EC50 (Human alphaherpesvirus 1 [2]): 0.01 µM | ED90 (Human alphaherpesvirus 1 [3]): 0.042 µM | EC50 (Human alphaherpesvirus 2 [4]): 0.023 µM | Control [6]: 94.1% | IC50 (L1210): 2.95 µM | IC50 (P815 [7]): 12.4 µM | IC50 (P815 [9]): 0.98 µM

C#Cc1cn([C@@H]2O[C@H](CO)[C@@H](O)[C@@H]2F)c(=O)nc1N
ED90 (Human alphaherpesvirus 2 [1]): 6 µM | IC50 (Vero): 30 µM | EC50 (Human alphaherpesvirus 1 [2]): 2.1 µM | ED90 (Human alphaherpesvirus 1 [3]): 7.5 µM | EC50 (Human alphaherpesvirus 2 [4]): 0.64 µM | selectivity ratio [5]: 4 | Control [6]: 86.3% | IC50 (L1210): 10.1 µM | IC50 (P815 [7]): > 300 µM | selectivity ratio [8]: 5 | IC50 (P815 [9]): 52.1 µM

C=Cc1cn([C@@H]2O[C@H](CO)[C@@H](O)[C@@H]2F)c(=O)[nH]c1=O
ED90 (Human alphaherpesvirus 2 [1]): 0.56 µM | IC50 (Vero): 10.8 µM | EC50 (Human alphaherpesvirus 1 [2]): 0.009 µM | ED90 (Human alphaherpesvirus 1 [3]): 0.043 µM | EC50 (Human alphaherpesvirus 2 [4]): 0.09 µM | selectivity ratio [5]: 251 | Control [6]: 109% | IC50 (L1210): 29 µM | IC50 (P815 [7]): 32.8 µM | selectivity ratio [8]: 19 | IC50 (P815 [9]): 20.8 µM

CCc1cn([C@@H]2O[C@H](CO)[C@@H](O)[C@@H]2F)c(=O)nc1N
ED90 (Human alphaherpesvirus 2 [1]): 4.9 µM | IC50 (Vero): 143 µM | EC50 (Human alphaherpesvirus 1 [2]): 0.035 µM | ED90 (Human alphaherpesvirus 1 [3]): 0.57 µM | EC50 (Human alphaherpesvirus 2 [4]): 0.32 µM | selectivity ratio [5]: 251 | Control [6]: 101% | selectivity ratio [8]: 29

Cc1cn([C@@H]2O[C@H](CO)[C@@H](O)[C@@H]2F)c(=O)nc1N
ED90 (Human alphaherpesvirus 2 [1]): 0.1 µM | IC50 (Vero): 1.5 µM | EC50 (Human alphaherpesvirus 1 [2]): 0.006 µM | selectivity ratio [14]: 31 | ED90 (Human alphaherpesvirus 1 [3]): 0.048 µM | EC50 (Human alphaherpesvirus 2 [4]): 0.026 µM | Control [6]: 110% | selectivity ratio [8]: 15

C=Cc1cn([C@@H]2O[C@H](CO)[C@@H](O)[C@@H]2F)c(=O)nc1N
ED90 (Human alphaherpesvirus 2 [1]): 0.59 µM | IC50 (Vero): 41 µM | EC50 (Human alphaherpesvirus 1 [2]): 0.025 µM | ED90 (Human alphaherpesvirus 1 [3]): 0.4 µM | EC50 (Human alphaherpesvirus 2 [4]): 0.062 µM | selectivity ratio [5]: 103 | Control [6]: 111% | IC50 (L1210): 10.7 µM | IC50 (P815 [7]): > 300 µM | selectivity ratio [8]: 70 | IC50 (P815 [9]): 23.8 µM

CCOC(=O)/C=C/c1cn([C@@H]2O[C@H](CO)[C@@H](O)[C@@H]2F)c(=O)nc1N
ED90 (Human alphaherpesvirus 2 [1]): >100 µM | IC50 (Vero): 126 µM | EC50 (Human alphaherpesvirus 1 [2]): > 100 µM | ED90 (Human alphaherpesvirus 1 [3]): >100 µM | EC50 (Human alphaherpesvirus 2 [4]): > 100 µM | Control (Human alphaherpesvirus 1 [15]): 107%

Nc1nc(=O)n([C@@H]2O[C@H](CO)[C@@H](O)[C@@H]2F)cc1/C=C/C(=O)[O-].[Na+]
ED90 (Human alphaherpesvirus 2 [1]): >100 µM | IC50 (Vero): > 200 µM | EC50 (Human alphaherpesvirus 1 [2]): > 100 µM | ED90 (Human alphaherpesvirus 1 [3]): >100 µM | EC50 (Human alphaherpesvirus 2 [4]): > 100 µM | Control [6]: 111%

O=c1[nH]c(=O)n([C@H]2C[C@H](O)[C@@H](CO)O2)cc1/C=C/Br [BRIVUDINE]
ED90 (Human alphaherpesvirus 2 [1]): 17 µM | IC50 (Vero): 191 µM | EC50 (Human alphaherpesvirus 1 [2]): 0.019 µM | ED90 (Human alphaherpesvirus 1 [3]): 0.062 µM | EC50 (Human alphaherpesvirus 2 [4]): 0.23 µM | selectivity ratio [5]: 3080 | Control [6]: 110% | selectivity ratio [8]: 11
